Reference: ChEMBL document CHEMBL4673285, “Design, Synthesis, and Biological Evaluation of Linear Aliphatic Amine-Linked Triaryl Derivatives as Potent Small-Molecule Inhibitors of the Programmed Cell Death-1/Programmed Cell Death-Ligand 1 Interaction with Promising Antitumor Effects In Vivo” (J Med Chem, 2020)
Activity calls are given as the source filed them. The rule behind the calls is not given here.

Tests used:
[1] = biological target: Programmed cell death protein 1/Programmed cell death 1 ligand 1 (Homo sapiens, UniProt Q9NZQ7); test: Inhibition of PD1-Tag2/PD-L1-Tag1 (unknown origin) protein-protein interaction preincubated for 15 mins followed by addition of anti-Tag1-Eu3+ and anti-Tag2-XL665 measured after 2.5 hrs by HTRF assay; format: protein-complex assay
Method in brief: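 Commercial HTRF kit. Compound incubated with PD-L1-Tag1 and PD1-Tag2 at rt for 15 min, then anti-Tag1-Eu³⁺/anti-Tag2-XL665 conjugate mix added and incubated 2.5 h at rt.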

Raji = test: Cytotoxicity against human Raji cells assessed as reduction in cell viability at 100 uM incubated for 24 hrs by Cell-titer glo Luminescent assay; format: cell-based
Method in brief: (§1)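 Cells (Raji, RAW 264.7 or donor PBMCs) plated at 1 × 10⁴ per well in medium with 10% FBS. Treated for 24 h at 37 °C, 5% CO₂ with 100, 50, 25, 12.5, 6.25 or 3.125 μM compound, or buffer containing 0.2% DMSO. Viability read by CellTiter-Glo luminescence; killing rate = (1 − RLU compound/RLU control) × 100%; triplicate, mean ± SEM.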

RAW264.7 = test: Cytotoxicity against mouse RAW264.7 cells assessed as reduction in cell viability at 3.125 to 100 uM incubated for 24 hrs by Cell-titer glo Luminescent assay; format: cell-based; settings: raw264.7, 24 h, dose 3.125-100 µM; method in brief: as §1
[2] = Cytotoxicity against human PBMC cells assessed as reduction in cell viability at 6.3 uM incubated for 24 hrs by Cell-titer glo Luminescent assay; format: cell-based; method in brief: as §1
[3] = Cytotoxicity against human PBMC cells assessed as reduction in cell viability up to 100 uM incubated for 24 hrs by Cell-titer glo Luminescent assay; format: cell-based; method in brief: as §1
[4] = biological target: T1, Programmed cell death 1 ligand 1 (Homo sapiens, UniProt Q9NZQ7); test: Inhibition of human PD-L1 cocultured in PBMC cells assessed as inhibition of PD1/PDL1 interaction mediated increase in IFN-gamma secretion at 1 uM incubated for 72 hrs by ELISA relative to control; format: cell-based
Method in brief: (§2)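 Healthy-donor PBMCs, 1 × 10⁵ per well in RPMI 1640 with 10% FBS, stimulated with anti-CD3/anti-CD28 (1:1, 0.8 μg/mL final) plus PD-L1/Fc at 10 μg/mL final. Compound added at 0.1 or 1 μM final and cocultured 72 h at 37 °C, 5% CO₂. Supernatant IFN-γ measured by ELISA; quadruplicate, mean ± SEM.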

[5] = biological target: T1, Programmed cell death 1 ligand 1; test: Inhibition of human PD-L1 cocultured in PBMC cells assessed as inhibition of PD1/PDL1 interaction mediated increase in IFN-gamma secretion at 0.1 uM incubated for 72 hrs by ELISA; format: cell-based; method in brief: as §2
[6] = biological target: T1, Programmed cell death 1 ligand 1; test: Binding affinity to human PD-L1 expressed in CHOK1 cells assessed as inhibition of PD1/PDL1 protein-protein interaction at 500 nM incubated for 30 mins by flow cytometry analysis relative to control; format: cell-based; settings: CHO-K1
Method in brief: (§3)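 CHO-K1-hPD-L1 cells, 5 × 10⁵ per tube in PBS with 2% FBS, incubated with hPD-1/Fc (10 μg/mL final) at 4 °C for 30 min. Compound added at 500 nM final and incubated a further 30 min at 4 °C, then stained with APC anti-human IgG Fc. Percentage of hPD-1-bound cells read by flow cytometry. Blocking efficacy calculated against a no-inhibitor positive control and parental CHO-K1 negative control.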

[7] = biological target: T1, Programmed cell death 1 ligand 1; test: Binding affinity to human PD-L1 expressed in CHOK1 cells assessed as inhibition of PD1/PDL1 protein-protein interaction at 500 nM incubated for 30 mins by flow cytometry analysis; format: cell-based; settings: CHO-K1; method in brief: as §3
[8] = biological target: T1, Programmed cell death 1 ligand 1; test: Binding affinity to biotinylated human AVI-PD-L1 by biolayer interferometry
Method in brief: (§4)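 Biotinylated human PD-L1/AVI at 10 μg/mL loaded on streptavidin biosensors for 300 s, then baselined. Association with compound at 20 to 0.3125 nM plus 0 nM for 180 s, then dissociation in buffer for 300 s. Data globally fitted to a 1:1 model to give ka and kdis; apparent affinity taken as their ratio.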

[9] = biological target: T1, Programmed cell death 1 ligand 1; test: Binding affinity to biotinylated human AVI-PD-L1 assessed as association constant by biolayer interferometry; method in brief: as §4
[10] = biological target: T1, Programmed cell death 1 ligand 1; test: Binding affinity to biotinylated human AVI-PD-L1 assessed as dissociation rate constant by biolayer interferometry
[11] = biological target: T1, Programmed cell death 1 ligand 1; test: Inhibition of human PD-L1 cocultured in PBMC cells assessed as inhibition of PD1/PDL1 interaction mediated increase in IFN-gamma secretion at 1 uM incubated for 72 hrs by ELISA; format: cell-based; method in brief: as §2
[12] = biological target: T2, Lymphocyte activation gene 3 protein (Homo sapiens) (UniProt P18627); test: Binding affinity to human Fc-tagged LAG3 at 500 nM measured after 600 sec by biolayer interferometry
T2 sequence (whole entry): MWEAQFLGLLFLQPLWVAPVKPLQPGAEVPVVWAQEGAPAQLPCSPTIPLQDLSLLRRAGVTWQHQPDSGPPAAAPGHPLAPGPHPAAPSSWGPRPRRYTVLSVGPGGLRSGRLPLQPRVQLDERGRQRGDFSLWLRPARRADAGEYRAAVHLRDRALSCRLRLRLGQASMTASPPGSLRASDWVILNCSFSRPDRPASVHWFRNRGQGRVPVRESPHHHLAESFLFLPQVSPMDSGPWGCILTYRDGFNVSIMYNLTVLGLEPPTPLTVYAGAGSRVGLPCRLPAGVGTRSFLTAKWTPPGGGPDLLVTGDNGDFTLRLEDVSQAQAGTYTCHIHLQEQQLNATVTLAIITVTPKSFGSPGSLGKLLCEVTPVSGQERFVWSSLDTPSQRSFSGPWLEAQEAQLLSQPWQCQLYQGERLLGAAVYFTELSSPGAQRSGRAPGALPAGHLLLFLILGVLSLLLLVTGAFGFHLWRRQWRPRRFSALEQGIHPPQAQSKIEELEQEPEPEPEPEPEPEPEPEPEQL

[13] = biological target: CD27 antigen (Homo sapiens) (UniProt P26842); test: Binding affinity to human Fc-tagged CD27 at 500 nM measured after 600 sec by biolayer interferometry
[14] = biological target: Hepatitis A virus cellular receptor 2 (Homo sapiens) (UniProt Q8TDQ0); test: Binding affinity to human Fc-tagged TIM3 at 500 nM measured after 600 sec by biolayer interferometry
[15] = biological target: Leukocyte surface antigen CD47 (Homo sapiens) (UniProt Q08722); test: Binding affinity to human Fc-tagged CD47 at 500 nM measured after 600 sec by biolayer interferometry
[16] = biological target: T3, Programmed cell death 1 ligand 2 (Homo sapiens) (UniProt Q9BQ51); test: Binding affinity to human Fc-tagged PDL2 at 500 nM measured after 600 sec by biolayer interferometry
T3 sequence (whole entry): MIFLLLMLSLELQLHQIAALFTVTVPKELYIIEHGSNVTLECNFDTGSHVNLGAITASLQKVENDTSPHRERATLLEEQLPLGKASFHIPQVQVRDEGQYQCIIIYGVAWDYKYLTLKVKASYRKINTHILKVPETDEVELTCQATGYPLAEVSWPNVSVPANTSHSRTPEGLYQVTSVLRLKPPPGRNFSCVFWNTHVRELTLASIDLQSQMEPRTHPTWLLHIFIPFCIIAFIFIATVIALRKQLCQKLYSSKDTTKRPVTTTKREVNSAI

[17] = biological target: T1, Programmed cell death 1 ligand 1; test: Binding affinity to human Fc-tagged PDL1 at 500 nM measured after 600 sec by biolayer interferometry
[18] = biological target: Programmed cell death protein 1 (Homo sapiens) (UniProt Q15116); test: Binding affinity to human Fc-tagged PD1 at 500 nM measured after 600 sec by biolayer interferometry
Programmed cell death protein 1 (Homo sapiens), sequence (Q15116 whole entry): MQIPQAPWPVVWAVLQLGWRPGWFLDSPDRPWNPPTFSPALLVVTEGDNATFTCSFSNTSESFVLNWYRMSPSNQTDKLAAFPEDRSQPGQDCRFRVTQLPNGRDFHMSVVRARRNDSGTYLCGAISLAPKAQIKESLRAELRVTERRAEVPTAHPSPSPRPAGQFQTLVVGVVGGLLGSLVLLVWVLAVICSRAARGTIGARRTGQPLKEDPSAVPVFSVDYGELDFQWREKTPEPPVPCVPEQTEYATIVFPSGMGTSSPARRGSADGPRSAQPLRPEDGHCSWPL

T1 sequence (Q9NZQ7 whole entry): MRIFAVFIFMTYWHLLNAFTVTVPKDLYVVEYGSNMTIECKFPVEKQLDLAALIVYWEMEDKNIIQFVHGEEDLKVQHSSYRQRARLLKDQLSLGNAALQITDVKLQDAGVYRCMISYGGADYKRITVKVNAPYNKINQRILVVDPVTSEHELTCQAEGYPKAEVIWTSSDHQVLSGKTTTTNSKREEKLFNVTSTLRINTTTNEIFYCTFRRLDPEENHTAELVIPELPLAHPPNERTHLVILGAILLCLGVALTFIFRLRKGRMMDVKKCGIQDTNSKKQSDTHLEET
Programmed cell death protein 1/Programmed cell death 1 ligand 1, sequence (Q15116 whole entry): as the sequence (Q15116 whole entry) above
Programmed cell death protein 1/Programmed cell death 1 ligand 1, sequence (Q9NZQ7 whole entry): as the sequence (Q9NZQ7 whole entry) above
Leukocyte surface antigen CD47 (Homo sapiens), sequence (Q08722 whole entry): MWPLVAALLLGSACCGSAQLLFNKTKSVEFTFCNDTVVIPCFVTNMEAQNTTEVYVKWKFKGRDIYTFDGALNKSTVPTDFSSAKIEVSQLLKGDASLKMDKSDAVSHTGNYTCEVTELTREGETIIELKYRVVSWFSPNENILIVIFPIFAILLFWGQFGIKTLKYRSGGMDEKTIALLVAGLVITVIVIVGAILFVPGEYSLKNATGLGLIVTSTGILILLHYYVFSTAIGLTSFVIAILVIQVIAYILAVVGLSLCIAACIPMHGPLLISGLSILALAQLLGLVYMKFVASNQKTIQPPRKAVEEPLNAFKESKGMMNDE
CD27 antigen (Homo sapiens), sequence (P26842 whole entry): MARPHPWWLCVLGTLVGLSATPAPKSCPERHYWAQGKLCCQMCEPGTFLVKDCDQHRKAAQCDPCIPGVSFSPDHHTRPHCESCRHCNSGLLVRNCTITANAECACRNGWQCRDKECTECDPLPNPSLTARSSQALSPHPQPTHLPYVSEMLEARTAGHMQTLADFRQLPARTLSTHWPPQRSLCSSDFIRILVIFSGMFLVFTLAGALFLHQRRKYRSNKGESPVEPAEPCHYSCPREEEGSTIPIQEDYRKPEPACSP
Hepatitis A virus cellular receptor 2 (Homo sapiens), sequence (Q8TDQ0 whole entry): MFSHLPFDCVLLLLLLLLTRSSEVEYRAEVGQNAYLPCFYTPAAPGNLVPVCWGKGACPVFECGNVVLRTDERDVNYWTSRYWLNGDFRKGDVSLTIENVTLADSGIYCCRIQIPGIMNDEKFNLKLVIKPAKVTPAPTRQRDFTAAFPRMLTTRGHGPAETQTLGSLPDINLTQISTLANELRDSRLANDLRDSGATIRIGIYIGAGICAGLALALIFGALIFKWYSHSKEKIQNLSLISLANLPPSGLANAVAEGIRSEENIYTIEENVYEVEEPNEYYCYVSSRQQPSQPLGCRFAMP

With `COc1cc(NCc2cccc(-c3ccccc3)c2C)c(C)cc1CN[C@H](CO)C(=O)O` as the compound, how does the IC50 [1] read?
The IC50 was 253 nM.

For `Cc1cc(NCc2cccc(-c3ccccc3)c2C)cc(OCc2cccc(C#N)c2)c1CN[C@H](CO)C(=O)O`, which IC50 [1] is on record?
Its IC50 is 363 nM.

For `Cc1cc(CN[C@H](CCO)C(=O)O)c(OCc2cncc(C#N)c2)cc1NCc1cccc(-c2ccccc2)c1C`, which IC50 [1] is on record?
Its IC50 is 36 nM.

For `Cc1c(CNc2cc(OCc3cncc(C#N)c3)c(CN[C@H](CO)C(=O)O)cc2Cl)cccc1-c1ccc2c(c1)OCCO2`, which IC50 [1] is on record?
The IC50 was 131 nM.

With `Cc1cc(NCc2cccc(-c3ccccc3)c2C)cc(OCc2cncc(C#N)c2)c1CN[C@H](CO)C(=O)O` as the compound, how does the IC50 [1] read?
Its IC50 is 436 nM.

For `Cc1cc(CN[C@@H](CO)C(=O)O)c(OCc2cncc(C#N)c2)cc1NCc1cccc(-c2ccccc2)c1C`, which IC50 [1] is on record?
Its IC50 is 23 nM.

With `N#Cc1cncc(COc2cc(NCc3cccc(-c4ccccc4)c3Br)ccc2CN[C@H](CO)C(=O)O)c1` as the compound, how does the IC50 [1] read?
Its IC50 is 206 nM.

Which IC50 [1] does the source give for `Cc1c(CNc2cc(OCc3cncc(C#N)c3)c(CN[C@H](CO)C(=O)O)cc2Cl)cccc1-c1ccccc1` here?
Its IC50 is 26 nM.

Which IC50 [1] does the source give for `N#Cc1cccc(COc2cc(NCc3cccc(-c4ccccc4)c3Br)ccc2CN[C@H](CO)C(=O)O)c1` here?
Its IC50 is 637 nM.

With `Cc1cc(CN[C@H](CO)C(=O)O)c(OCc2cncc(C#N)c2)cc1NCc1cccc(-c2ccc3c(c2)OCCO3)c1C` as the compound, how does the IC50 [1] read?
The IC50 was 44 nM.

Which Activity (Raji) does the source give for `Cc1c(CNc2ccc(CN[C@H](CO)C(=O)O)c(OCc3cncc(C#N)c3)c2)cccc1-c1ccccc1` here?
Its Activity is “Non-Toxic”.

What about the Activity (RAW264.7) of the same compound?
Its Activity is “Non-Toxic”.

And the Activity [2]?
The Activity was “Non-Toxic”.

And the Activity [3]?
The Activity was “Non-Toxic”.

And the inhibition [4]?
The inhibition was 42.5%.

What about the inhibition [5] of the same compound?
The inhibition was “inactive”.

And the Efficacy [6]?
The Efficacy was 95.9%.

And the Activity [7]?
The Activity was “Active”.

And the Dissociation constant (KD) [8]?
Its Dissociation constant (KD) is 2.96 10^-10M.

And the association rate constant (kon) [9]?
The association rate constant (kon) was 8.49 10^5/M/s.

And the koff [10]?
The koff was 2.51 10^-4/s.

For `Cc1cc(CN[C@H](CO)C(=O)O)c(OCc2cncc(C#N)c2)cc1NCc1cccc(-c2ccccc2)c1Br`, which IC50 [1] is on record?
Its IC50 is 31 nM.

What does the source list for `Cc1c(CNc2ccc(CN[C@H](CO)C(=O)O)c(OCc3cccc(C#N)c3)c2)cccc1-c1ccccc1`?
inhibition [11]: inactive; Activity (Raji): Non-Toxic; Activity (RAW264.7): Non-Toxic; Activity [2]: Non-Toxic; Activity [3]: Non-Toxic; inhibition [5]: inactive; Efficacy [6]: 96.1%; Activity [7]: Active; Dissociation constant (KD) [8]: 1.81 10^-9M; association rate constant (kon) [9]: 6.51 10^5/M/s; Activity [12]: inactive; Activity [13]: inactive; Activity [14]: inactive; Activity [15]: inactive; Activity [16]: inactive; Activity [17]: Active; Activity [18]: inactive; koff [10]: 1.18 10^-3/s

For `COc1cc(NCc2cccc(-c3ccccc3)c2C)c(Cl)cc1CN[C@H](CO)C(=O)O`, which Activity (RAW264.7) is on record?
The Activity was “Non-Toxic”.

What about the Activity [2] of the same compound?
Its Activity is “Non-Toxic”.

What about the Activity [3] of the same compound?
The Activity was “Non-Toxic”.

And the inhibition [4]?
The inhibition was 40.9%.

What about the inhibition [5] of the same compound?
The inhibition was “inactive”.

And the Efficacy [6]?
Its Efficacy is 98.6%.

What about the Activity [7] of the same compound?
The Activity was “Active”.

What about the Dissociation constant (KD) [8] of the same compound?
Its Dissociation constant (KD) is 5.15 10^-10M.

What about the association rate constant (kon) [9] of the same compound?
Its association rate constant (kon) is 1.29 10^6/M/s.

And the koff [10]?
The koff was 6.64 10^-4/s.

With `Cc1cc(CN2C[C@@H](O)CC2=O)c(OCc2cncc(C#N)c2)cc1NCc1cccc(-c2ccccc2)c1C` as the compound, how does the IC50 [1] read?
Its IC50 is 1330 nM.

With `Cc1c(CN(C)c2ccc(CN[C@H](CO)C(=O)O)c(OCc3cccc(C#N)c3)c2)cccc1-c1ccccc1` as the compound, how does the IC50 [1] read?
Its IC50 is over 100000 nM.

With `Cc1cc(CN[C@H](CO)C(=O)O)c(OCc2ccccc2)cc1NCc1cccc(-c2ccccc2)c1C` as the compound, how does the IC50 [1] read?
The IC50 was 2580 nM.
